Assays:
[1] = test system: CAKI-1; assay: 50% inhibition of cell growth against CAK1 cell line; assay type: functional; conditions: Homo sapiens
Summary of the method: (§1)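 Tested in the NCI human tumour cell line panel. GI50 (nM) is the drug concentration inhibiting cell growth to 50% of controls. The panel mean ("Mid") is the average GI50 over the whole cell line panel.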

[2] = The average concentration resulting in inhibition of cell growth to 50% whole cell line panel; assay type: functional; summary of the method: as §1
[3] = test system: SK-OV-3; assay: 50% inhibition of cell growth against SKOV-3 cell line; assay type: functional; conditions: Homo sapiens; summary of the method: as §1
[4] = test system: NCI/ADR-RES; assay: 50% inhibition of cell growth against NCI/ADRcell line; assay type: functional; conditions: Homo sapiens; summary of the method: as §1
[5] = test system: Lewis lung carcinoma cell line; assay: Inhibitory activity against Murine Lewis lung carcinoma cells; assay type: functional, cell-based; conditions: Mus musculus
Summary of the method: (§2)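 Growth inhibition in microculture with drug present throughout. Seeding was 4.5 × 10³ P388, 10³ Lewis lung or 3.75 × 10³ wild-type Jurkat cells per well. Exposure was 3 days for P388 and 4 days for the others. IC50 (nM) is the drug concentration reducing cell number to 50% of control cultures. Each value averages at least two independent duplicate determinations; CV 15–22%.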

[6] = test system: HCT-116; assay: 50% inhibition of cell growth against HCT116 cell line; assay type: functional; conditions: Homo sapiens; summary of the method: as §1
[7] = test system: Jurkat; assay: Inhibitory activity against wild-type human Jurkat leukemia cells; assay type: functional, cell-based; summary of the method: as §2
[8] = test system: MCF7; assay: 50% inhibition of cell growth against MCF-7 cell line; assay type: functional; conditions: Homo sapiens; summary of the method: as §1
[9] = test system: P388; assay: Inhibitory activity against Murine P388 leukemia cells; assay type: functional, cell-based; conditions: Mus musculus; summary of the method: as §2
[10] = test system: HT-29; assay: 50% inhibition of cell growth against HT-29 cell line; assay type: functional; conditions: Homo sapiens; summary of the method: as §1

Structure (SMILES) | GI50 [3] | IC50 [5] | GI50 [6] | IC50 [7] | GI50 [8] | IC50 [9] | GI50 [10] | GI50 [1] | GI50 [2] | GI50 [4]
Cc1ccc(C(=O)NCCCN(C)CCCNC(=O)c2ccc(C)c3nc4ccccc4nc23)c2nc3ccccc3nc12 |  | 26 nM |  | 102 nM |  | 375 nM |  |  |  | 
COc1ccc2nc3cccc(C(=O)NCCCN(C)CCCNC(=O)c4cccc5nc6ccc(OC)cc6nc45)c3nc2c1 | 800 nM | 24 nM | < 10 nM | 30 nM | < 10 nM | 75 nM | < 10 nM | 82 nM | 72 nM | 1210 nM
CN(CCCNC(=O)c1cc(Cl)cc2nc3ccccc3nc12)CCCNC(=O)c1cc(Cl)cc2nc3ccccc3nc12 | 1460 nM | 12 nM | 18 nM | 74 nM | 110 nM | 204 nM | < 10 nM | 1170 nM | 180 nM | 125 nM
COc1ccc2nc3c(C(=O)NCCCN(C)CCCNC(=O)c4cccc5nc6cc(OC)ccc6nc45)cccc3nc2c1 | 9660 nM | 64 nM | 37 nM | 195 nM | 2000 nM | 600 nM | 93 nM | 3020 nM | 4170 nM | 20000 nM
CN(CCCNC(=O)c1c(Cl)ccc2nc3ccccc3nc12)CCCNC(=O)c1c(Cl)ccc2nc3ccccc3nc12 | 88000 nM | 8370 nM | 285 nM | 2370 nM | 4070 nM | 12000 nM | 135 nM | 34000 nM | 5750 nM | > 100000 nM
Cc1cc(C(=O)NCCCN(C)CCCNC(=O)c2cc(C)cc3nc4ccccc4nc23)c2nc3ccccc3nc2c1 | 12000 nM | 48 nM | 470 nM | 208 nM | 310 nM | 472 nM | 130 nM | 170 nM | 725 nM | 5730 nM
Cc1ccc2nc3cccc(C(=O)NCCCN(C)CCCNC(=O)c4cccc5nc6ccc(C)cc6nc45)c3nc2c1 | 11000 nM | 108 nM | 325 nM | 148 nM | 330 nM | 690 nM | 90 nM | 240 nM | 290 nM | 1570 nM
CN(CCCNC(=O)c1cccc2nc3ccc4ccccc4c3nc12)CCCNC(=O)c1cccc2nc3ccc4ccccc4c3nc12 |  | 3.2 nM |  | 9 nM |  | 24 nM |  |  |  | 
CN(CCCNC(=O)c1cccc2nc3cccc(Oc4ccccc4)c3nc12)CCCNC(=O)c1cccc2nc3cccc(Oc4ccccc4)c3nc12 | 11000 nM | 1310 nM | 1770 nM | 1250 nM | 3480 nM | 3450 nM | 1790 nM | 5360 nM | 3160 nM | 1630 nM
Cc1ccc(C)c2nc3c(C(=O)NCCCN(C)CCCNC(=O)c4cccc5nc6c(C)ccc(C)c6nc45)cccc3nc12 | 74 nM | 5.3 nM | < 10 nM | 21 nM | < 10 nM | 26 nM | < 10 nM | < 10 nM | 34 nM | 35 nM
CN(CCCNC(=O)c1cccc2nc3c(ccc4ccccc43)nc12)CCCNC(=O)c1cccc2nc3c(ccc4ccccc43)nc12 |  | 410 nM |  | 290 nM |  | 450 nM |  |  |  | 
Cc1ccc2nc3c(C(=O)NCCCN(C)CCCNC(=O)c4cccc5nc6cc(C)ccc6nc45)cccc3nc2c1 | 5840 nM | 72 nM | 455 nM | 280 nM | 550 nM | 623 nM | 235 nM | 430 nM | 600 nM | 2660 nM

Second part, led by results:

GI50 [3] | IC50 [5] | GI50 [6] | IC50 [7] | GI50 [8] | IC50 [9] | GI50 [10] | Structure (SMILES) | GI50 [1] | GI50 [2] | GI50 [4]
12000 nM | 46 nM | 63 nM | 172 nM | 480 nM | 584 nM | 270 nM | Cc1cccc2nc3c(C(=O)NCCCN(C)CCCNC(=O)c4cccc5nc6c(C)cccc6nc45)cccc3nc12 | 370 nM | 740 nM | 920 nM
 | 151 nM |  | 209 nM |  | 7740 nM |  | CN(CCCNC(=O)c1cccc2nc3c(Cl)cccc3nc12)CCCNC(=O)c1cccc2nc3c(Cl)cccc3nc12 |  |  | 
850 nM | 107 nM | 16 nM | 173 nM | 120 nM | 520 nM | 44 nM | CN(CCCNC(=O)c1cccc2nc3ccccc3nc12)CCCNC(=O)c1cccc2nc3ccccc3nc12 | 225 nM | 210 nM | 1050 nM
2030 nM | 5.2 nM | < 10 nM | 9.8 nM | < 10 nM | 29 nM | 40 nM | Cc1ccc(Cl)c2nc3cccc(C(=O)NCCCN(C)CCCNC(=O)c4cccc5nc6c(Cl)ccc(C)c6nc45)c3nc12 | < 10 nM | 50 nM | 50 nM
1960 nM | 83 nM | 35 nM | 249 nM | 330 nM | 2960 nM | 80 nM | CN(CCCNC(=O)c1cccc2nc3cc(Cl)ccc3nc12)CCCNC(=O)c1cccc2nc3cc(Cl)ccc3nc12 | 530 nM | 560 nM | 1140 nM
14000 nM | 120 nM | 225 nM | 177 nM | 460 nM | 294 nM | 400 nM | CN(CCCNC(=O)c1cccc2nc3cccc(F)c3nc12)CCCNC(=O)c1cccc2nc3cccc(F)c3nc12 | 1730 nM | 1320 nM | 7450 nM
790 nM | 8.8 nM | < 10 nM | 14 nM | 35 nM | 39 nM | 70 nM | CN(CCCNC(=O)c1cccc2nc3cccc(Cl)c3nc12)CCCNC(=O)c1cccc2nc3cccc(Cl)c3nc12 | 15 nM | 93 nM | 350 nM
220 nM | 1.6 nM | < 10 nM | 5.7 nM | < 10 nM | 15 nM | < 10 nM | Cc1cccc2nc3cccc(C(=O)NCCCN(C)CCCNC(=O)c4cccc5nc6cccc(C)c6nc45)c3nc12 | < 10 nM | 20 nM | 19 nM
10000 nM | 310 nM | 430 nM | 695 nM | 1820 nM | 2280 nM | 530 nM | CN(CCCNC(=O)c1cccc2nc3cccc(N(C)C)c3nc12)CCCNC(=O)c1cccc2nc3cccc(N(C)C)c3nc12 | 2910 nM | 2510 nM | 11000 nM
1560 nM | 160 nM | < 10 nM | 124 nM | 47 nM | 815 nM | 35 nM | COc1cccc2nc3cccc(C(=O)NCCCN(C)CCCNC(=O)c4cccc5nc6cccc(OC)c6nc45)c3nc12 | 1420 nM | 575 nM | 21000 nM
1880 nM | 44 nM | < 10 nM | 42 nM | < 10 nM | 97 nM | < 10 nM | CN(CCCNC(=O)c1cccc2nc3ccc(Cl)cc3nc12)CCCNC(=O)c1cccc2nc3ccc(Cl)cc3nc12 | 62 nM | 70 nM | 240 nM

From ChEMBL document CHEMBL1132997, “Bis(phenazine-1-carboxamides): structure-activity relationships for a new class of dual topoisomerase I/II-directed anticancer drugs” (J Med Chem, 2000)
